Test results reported in ChEMBL document CHEMBL1121371, “Antihypertensive 5,6-diarylpyridazin-3-ones” (1980).
“And” between values parts separate entries of the source, which are not always exact repeats. Identical values can stand only once.

tested on: Rattus norvegicus; assay: Antihypertensive activity in spontaneously hypertensive rats was measured as average blood pressure at 100 mg/kg, p.o. after 24 hours of postdose-1.; format: functional; conditions: route oral
Summary of the method: (§1)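 Spontaneously hypertensive rats aged 12 to 16 weeks, in groups of five with systolic pressure of 170 mmHg or more. Oral dosing as a solution or suspension in 0.25% methylcellulose, 5 mL/kg, with a vehicle control group. Tail-cuff systolic pressure was read predose and 4 and 24 h after each of two doses. Values were compared with predose by Student's t test.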

| Structure (SMILES) | BP [mmHg] |
| --- | --- |
| CC(=O)c1c(-c2ccc(Cl)cc2)c(-c2ccc(Cl)cc2)nn(C(C)CO)c1=O (centres undefined) | 174 |
| CCOC(=O)CCCn1nc(-c2ccc(Cl)cc2)c(-c2ccc(Cl)cc2)c(C(C)=O)c1=O | 174 |

same assay, conditions: route oral, 100 mg/kg

| Structure (SMILES) | BP |
| --- | --- |
| CC(=O)c1c(-c2ccc(Cl)cc2)c(-c2ccc(Cl)cc2)nn(CCN2CCOCC2)c1=O | 201 mmHg and 161 mmHg |

tested on: Rattus norvegicus; assay: Antihypertensive activity in spontaneously hypertensive rats was measured as average blood pressure at 100 mg/kg, po after 24 hours of postdose-2; format: functional; conditions: not given; summary of the method: as §1

| Structure (SMILES) | BP [mmHg] |
| --- | --- |
| CC(=O)c1c(-c2ccc(Cl)cc2)c(-c2ccc(Cl)cc2)nn(C(C)CO)c1=O (centres undefined) | 201 |
| CCOC(=O)CCCn1nc(-c2ccc(Cl)cc2)c(-c2ccc(Cl)cc2)c(C(C)=O)c1=O | 181 |

same assay, conditions: 100 mg/kg

| Structure (SMILES) | BP |
| --- | --- |
| CC(=O)c1c(-c2ccc(Cl)cc2)c(-c2ccc(Cl)cc2)nn(CCN2CCOCC2)c1=O | 222 mmHg and 177 mmHg |

tested on: Rattus norvegicus; assay: Antihypertensive activity in spontaneously hypertensive rats was measured as average blood pressure at 100 mg/kg, p.o. after 4 hours of postdose-1; format: functional; conditions: route oral; summary of the method: as §1

| Structure (SMILES) | BP [mmHg] |
| --- | --- |
| CC(=O)c1c(-c2ccc(Cl)cc2)c(-c2ccc(Cl)cc2)nn(CCN2CCOCC2)c1=O | 140 |
| CC(=O)c1c(-c2ccc(Cl)cc2)c(-c2ccc(Cl)cc2)nn(C(C)CO)c1=O (centres undefined) | 186 |

tested on: Rattus norvegicus; assay: Antihypertensive activity in spontaneously hypertensive rats was measured as average blood pressure at 100 mg/kg, p.o. after 4 hours of postdose-1.; format: functional; conditions: route oral; summary of the method: as §1

| Structure (SMILES) | BP [mmHg] |
| --- | --- |
| CC(=O)c1c(-c2ccc(Cl)cc2)c(-c2ccc(Cl)cc2)nn(CCN2CCOCC2)c1=O | 230 |
| CCOC(=O)CCCn1nc(-c2ccc(Cl)cc2)c(-c2ccc(Cl)cc2)c(C(C)=O)c1=O | 192 |

tested on: Rattus norvegicus; assay: Antihypertensive activity in spontaneously hypertensive rats was measured as average blood pressure at 100 mg/kg, p.o. after 4 hours of postdose-2; format: functional; conditions: route oral; summary of the method: as §1

| Structure (SMILES) | BP [mmHg] |
| --- | --- |
| CC(=O)c1c(-c2ccc(Cl)cc2)c(-c2ccc(Cl)cc2)nn(C(C)CO)c1=O (centres undefined) | 191 |
| CCOC(=O)CCCn1nc(-c2ccc(Cl)cc2)c(-c2ccc(Cl)cc2)c(C(C)=O)c1=O | 188 |

same assay, conditions: route oral, 100 mg/kg

| Structure (SMILES) | BP |
| --- | --- |
| CC(=O)c1c(-c2ccc(Cl)cc2)c(-c2ccc(Cl)cc2)nn(CCN2CCOCC2)c1=O | 199 mmHg and 146 mmHg |

tested on: Rattus norvegicus; assay: Antihypertensive activity in spontaneously hypertensive rats was measured as average blood pressure at 100 mg/kg, p.o. before predose; format: functional; conditions: route oral; summary of the method: as §1

| Structure (SMILES) | BP [mmHg] |
| --- | --- |
| CC(=O)c1c(-c2ccc(Cl)cc2)c(-c2ccc(Cl)cc2)nn(C(C)CO)c1=O (centres undefined) | 212 |
| CCOC(=O)CCCn1nc(-c2ccc(Cl)cc2)c(-c2ccc(Cl)cc2)c(C(C)=O)c1=O | 196 |

same assay, conditions: route oral, 100 mg/kg

| Structure (SMILES) | BP |
| --- | --- |
| CC(=O)c1c(-c2ccc(Cl)cc2)c(-c2ccc(Cl)cc2)nn(CCN2CCOCC2)c1=O | 239 mmHg and 201 mmHg |

tested on: Rattus norvegicus; assay: Antihypertensive activity in spontaneously hypertensive rats, measured as average blood pressure at 100 mg/kg, p.o. before predose; No significant lowering of blood pressure; format: functional, organism-based; parameters: dose 100 mg/kg; conditions: not given

| Structure (SMILES) | BP |
| --- | --- |
| CCCC(=O)c1c(-c2ccc(Cl)cc2)c(-c2ccc(Cl)cc2)nn(CCO)c1=O | Not significant |
| CC(=O)Cn1nc(-c2ccc(Cl)cc2)c(-c2ccc(Cl)cc2)c(C#N)c1=O | Not significant |
| CCOC(=O)c1c(-c2ccc(Cl)cc2)c(-c2ccc(Cl)cc2)nn(CCO)c1=O | Not significant |
| CC(=O)c1c(-c2ccc(Cl)cc2)c(-c2ccc(Cl)cc2)nn(CC(N)=O)c1=O | Not significant |
| CC(=O)c1c(-c2ccc(Cl)cc2)c(-c2ccc(Cl)cc2)nn(CC(=O)O)c1=O | Not significant |
| CCCC(=O)c1c(O)nnc(-c2ccc(Cl)cc2)c1-c1ccc(Cl)cc1 | Not significant |
| N#Cc1c(O)nnc(-c2ccc(Br)cc2)c1-c1ccc(Br)cc1 | Not significant |
| COc1ccc(-c2nn(CCO)c(=O)c(C#N)c2-c2ccc(OC)cc2)cc1 | Not significant |
| CC(O)c1c(-c2ccccc2)c(-c2ccccc2)nn(CCO)c1=O (centres undefined) | Not significant |
| COc1ccc(OC)c(-c2c(-c3ccccc3)c(-c3ccccc3)nn(CCO)c2=O)c1 | Not significant |
| Oc1nnc(-c2ccccc2)c(-c2ccccc2)c1-c1ccccc1 | Not significant |
| Cc1ccc(-c2nnc(O)c(-c3ccccc3)c2-c2ccc(C)cc2)cc1 | Not significant |

tested on: Rattus norvegicus; assay: Antihypertensive activity in spontaneously hypertensive rats was measured as increase in heart rate at 100 mg/kg peroral dose; (+)=increased heart rate; format: functional, organism-based; parameters: dose 100 mg/kg; conditions: not given

| Structure (SMILES) | Heart rate |
| --- | --- |
| CC(=O)c1c(-c2ccc(Cl)cc2)c(-c2ccc(Cl)cc2)nn(CCN(C)C)c1=O | increased heart rate |
